These results are taken from PubChem BioAssay.

The nature of assay [1]: inhibitors of TNFa-induced NFkB p65 translocation, primary screen, imaging, HUVEC, MLSMR starter and 10KST1 sets (AID 438;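 active = inhibition above 20% together with a positive visual image hit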;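 note: compound added about 3h40 before a 20 min TNFalpha stimulation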;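 for inhibition: signal is the nuclear over cytoplasmic p65 intensity ratio per well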). The settings on record: HUVEC TNFa-induced p65 nuclear translocation; cell count: measured here: nuclei count (cytotoxicity indicator), at 2.08 µM unless noted; inhibition: at 2 µM, stronger effect = higher value unless noted.
A short description of assay [2]: endothelial E-selectin expression blockers – imaging, HUVEC, immunofluorescence, MLSMR starter and 10KST1 sets, primary screen (AID 487;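 active = visually confirmed hit in the image check and inhibition above 20%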;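 for inhibition: signal is fraction of cell area covered by stained E-selectin grains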;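 for nuclei count: 100% = median nuclei count of all wells on the same plate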). The conditions noted are these: HUVEC TNFalpha-induced E-selectin immunofluorescence imaging, at 2 µM; inhibition: stronger effect = higher value; nuclei count: measured here: cell number, toxicity.
Assay [3] is described as follows: Primary imaging screen for DUSP6 inhibitors that restore phospho-Erk in transfected HeLa cells, chemical complementation (AID 609).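 For inhibition: phospho-Erk level distribution per well compared with pooled transfected vehicle control wells.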 The settings on record: HeLa MKP-3 transfected, phospho-Erk imaging KS statistic, at 10 µM.
Assay [4] deals with Dual specificity protein phosphatase 6 (Homo sapiens) (UniProt Q16828). The assay is described as above. The conditions noted are these: HeLa MKP-3 transfected, phospho-Erk imaging KS statistic, at 10 µM, stronger effect = higher value.
Chain of Dual specificity protein phosphatase 6 (Homo sapiens) (Q16828 whole entry, looked up): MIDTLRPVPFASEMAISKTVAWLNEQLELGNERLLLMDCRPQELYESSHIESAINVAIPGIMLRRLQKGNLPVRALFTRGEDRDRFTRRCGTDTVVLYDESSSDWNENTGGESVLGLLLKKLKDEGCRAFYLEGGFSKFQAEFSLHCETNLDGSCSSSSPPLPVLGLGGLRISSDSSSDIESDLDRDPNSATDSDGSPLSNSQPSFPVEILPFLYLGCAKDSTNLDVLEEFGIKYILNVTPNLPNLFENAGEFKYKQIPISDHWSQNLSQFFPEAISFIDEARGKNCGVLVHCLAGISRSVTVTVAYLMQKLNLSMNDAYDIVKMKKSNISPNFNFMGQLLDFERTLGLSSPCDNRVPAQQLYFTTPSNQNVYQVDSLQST
Assay [5] has as its target Voltage-gated potassium channel subunit beta-2 (Rattus norvegicus) (UniProt P62483). The assay can be described thus: inhibitors of rat Kvbeta2 reductase activity – biochemical, NADPH fluorescence, primary screen (AID 622;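 active = fluorescence slope higher than the sample average by over 3 SD, cut at about -0.22 in these data, passing the limit was not always enough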;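 note: slope of raw intensity against log time taken from 70 to 1610 s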). The conditions noted are these: recombinant KvBeta, 4-cyanobenzaldehyde reduction, at 10 µM, stronger effect = higher value.
For assay [6] the target is unchanged. The assay can be described thus: enhancers of rat Kvbeta2 NADPH turnover – biochemical, NADPH fluorescence, primary screen (AID 623;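 active = NADPH fluorescence slope more negative than the mean of all samples by about 3 SD, 99.7% confidence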;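 note: fluorescence intensity change per second fitted from 20 to 320 s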). The settings on record: Recombinant KvBeta, NADPH fluorescence decrease slope, 10 min; at 10 µM; stronger effect = lower value.
The target of assay [7] is Alpha-2C adrenergic receptor (Homo sapiens) (UniProt P18825). Description: compounds altering alpha2C-coupled GIRK flux – cell-based, HEK293 alpha2C/GIRK1/2, thallium flux, primary screen (AID 624;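 active = fluorescence slope after compound addition differing from the mean of all screened samples at 99.7% confidence, in either direction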;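 note: slope of fluorescence ratio to pre-addition baseline per second over 15 to 24 s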). The conditions noted are these: thallium flux BTC fluorescence, at 10 µM, actives lie on both sides.
Chain of Alpha-2C adrenergic receptor (Homo sapiens) (P18825 whole entry, looked up): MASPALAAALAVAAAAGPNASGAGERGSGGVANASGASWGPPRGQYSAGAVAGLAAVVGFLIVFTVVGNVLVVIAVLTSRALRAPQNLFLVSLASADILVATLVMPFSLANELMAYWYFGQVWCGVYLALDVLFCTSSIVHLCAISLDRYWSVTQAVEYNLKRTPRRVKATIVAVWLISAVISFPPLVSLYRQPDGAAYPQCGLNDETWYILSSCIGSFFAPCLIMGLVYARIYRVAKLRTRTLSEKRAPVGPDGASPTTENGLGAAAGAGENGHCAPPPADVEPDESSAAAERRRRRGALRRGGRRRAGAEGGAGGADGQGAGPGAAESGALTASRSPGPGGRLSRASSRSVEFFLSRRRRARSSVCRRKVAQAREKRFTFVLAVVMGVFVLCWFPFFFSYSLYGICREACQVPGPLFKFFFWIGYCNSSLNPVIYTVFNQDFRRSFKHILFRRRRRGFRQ
A short description of assay [8]: inhibitors of larval lipid processing in zebrafish, primary screen, whole organism, PED6 fluorescence, gall bladder and intestine (AID 686;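 active = a full or partial loss of lipid-probe fluorescence in the fish gall bladder, intestine or both, judged by eye; inactive = no fluorescence loss, or compound toxic to the fish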;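 note: larvae 5 to 7 days old with five fish per well; signal comes from phospholipase A2 cleavage of quenched PED6 carried via bile; overnight exposure to compound and PED6 before scoring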). The settings on record: Zebrafish larvae PED6 lipid processing, fluorescence scoring. The essentials:
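system = live zebrafish larvae aged 5-7 days, whole organism | probe or stimulus = ingested quenched lipid PED6 at 100 nM | doses = 20 µM single dose | timing = overnight exposure | detection = fluorescence microscopy with visual scoring of gall bladder and intestine | read-out = visual per-well fluorescence inhibition score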

Assay [9] is described as follows: loss of swimming-algae plug formation – whole organism, Chlamydomonas reinhardtii, WT vs cilia-less mutant, absorbance, 96-well, primary screen (AID 463189;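 active = inhibition at or above 50% relative to wild type and mutant plate controls; inactive = inhibition below 50%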;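 note: 0% = wild type cc124 cells in DMSO and 100% = ciliumless bld1 mutant cells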). The settings on record: Chlamydomonas reinhardtii gravitaxis, OD600 absorbance, 2 days; at 10 µM; stronger effect = higher value.
Where [10] appears, read: measured here: cell density z-score.
The mark [11] stands for this setting: measured here: nuclear c-Myc green intensity z-score.
[12] abbreviates: measured here: nuclear pErk red intensity z-score, stronger effect = higher value.

Molecules are shown by their SMILES. Calls of active or inactive are those of the source.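 Rule for the calls, unless noted: active = compounds giving at least 50% inhibition in the cell-based MKP-3 phosphatase rescue imaging test; inactive = the rest.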

Chain of Voltage-gated potassium channel subunit beta-2 (Rattus norvegicus) (P62483 whole entry, looked up): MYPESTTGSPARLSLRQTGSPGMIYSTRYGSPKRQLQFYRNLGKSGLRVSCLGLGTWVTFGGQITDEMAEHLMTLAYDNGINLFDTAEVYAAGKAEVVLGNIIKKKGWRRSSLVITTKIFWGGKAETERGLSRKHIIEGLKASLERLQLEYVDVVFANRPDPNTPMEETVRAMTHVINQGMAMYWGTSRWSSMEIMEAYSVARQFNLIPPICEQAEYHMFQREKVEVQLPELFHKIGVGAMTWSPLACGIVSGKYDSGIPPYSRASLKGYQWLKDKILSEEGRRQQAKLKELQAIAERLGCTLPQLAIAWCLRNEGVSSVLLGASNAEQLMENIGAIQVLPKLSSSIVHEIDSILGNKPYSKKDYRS

`CC1CCC(C(C)C)C(OP(N)(=O)c2ccccc2)C1` (configuration not stated) showed a cell count in [1] of 413. Further, the inhibition is -4.7% (inactive) in assay [1], -225% (inactive) in assay [2], 36.1% (inactive) in assay [4] and 1.67% (inactive) in [9]. In assay [2], this compound displayed a nuclei count of 189%. Besides, the z-score was 1.77 in assay [3] (setting [10]), -0.238 in assay [3] (setting [11]) and 0.0184 in [3] (setting [12]). In addition, the fluorescence slope in assay [5] was -0.406 (inactive). For the same compound, in assay [6], the NADPH fluorescence slope is -7.4e-05 (inactive). The slope in assay [7] is 0.00486 (inactive). The outcome in [8] was inactive.

For `CCCCOCCCn1c(N)c(C(=O)OCCOC)c2nc3ccccc3nc21`, in assay [1], the cell count came out at 525. Also, the inhibition in assay [1] is -11.4% (inactive); in assay [2], -48% (inactive); in assay [4], 15.5% (inactive); in [9], 29.3% (inactive). In addition, the nuclei count in assay [2] turned out to be 152%. Moreover, the z-score was -0.11 in assay [3] (setting [10]), -0.345 in [3] (setting [11]) and 0.203 in assay [3] (setting [12]). Moreover, the fluorescence slope in [5] was -0.052 (inactive). For the same compound, the NADPH fluorescence slope in assay [6] was -3.5e-06 (inactive). The slope in assay [7] is 0.00403 (inactive). Also, in [8], the result was inactive.

In assay [1], `O=c1[nH]c2ccccc2c(=O)n1-c1cccc(Cl)c1` returned a cell count of 545. The inhibition was -5.4% (inactive) in [1], 40% (inactive) in assay [2], -18.6% (inactive) in [4] and 11.1% (inactive) in assay [9]. Moreover, the nuclei count in assay [2] stood at 129%. Besides, the z-score in assay [3] (setting [10]) is -1.11; in [3] (setting [11]) it was 2.35; in assay [3] (setting [12]), 0.728. The fluorescence slope in [5] is -0.461 (inactive). Besides, the NADPH fluorescence slope in assay [6] was -7e-06 (inactive). Further, the slope in assay [7] was 0.00622 (inactive). For the same compound, the result in [8] was inactive.

Regarding `CCCCCCn1c(O)c(C=Nc2c(C)n(C)n(-c3ccccc3)c2=O)c(=O)[nH]c1=O`, the cell count in assay [1] stood at 335. The inhibition in assay [1] was -9.2% (inactive); in [2], -82.5% (inactive); in [4] it was -7.01% (inactive); in assay [9] it was 5.18% (inactive). Moreover, in [2], the nuclei count was found to be 152%. Besides, the z-score is -0.0314 in assay [3] (setting [10]), 0.533 in assay [3] (setting [11]) and 1.54 in assay [3] (setting [12]). In [5], the fluorescence slope was -0.359 (inactive). In addition, in assay [6], the NADPH fluorescence slope is -0.000298 (inactive). Moreover, the slope in assay [7] is 0.00815 (inactive). For the same compound, the compound was classed as inactive in assay [8].

In the case of `CCOCCN1CCC(OC(C)=O)C(C)C1` (configuration not stated), in [1], the cell count is 461. The inhibition is -0.9% (inactive) in assay [1], -83.1% (inactive) in assay [2], -6.86% (inactive) in assay [4] and -15.8% (inactive) in assay [9]. The nuclei count in assay [2] was found to be 115%. In addition, the z-score is -0.179 in assay [3] (setting [10]), -1.35 in assay [3] (setting [11]) and -0.74 in assay [3] (setting [12]). The fluorescence slope in [5] is -0.51 (inactive). Moreover, the NADPH fluorescence slope in assay [6] was -0.000103 (inactive). For the same compound, the slope in assay [7] was 0.00675 (inactive). The compound was classed as inactive in [8].

In assay [1], `CC(C)OC(=O)c1c(N)n(Cc2ccco2)c2nc3ccccc3nc12` came in with a cell count of 337. In addition, the inhibition is -5.5% (inactive) in assay [1], -136% (inactive) in assay [2], -4.7% (inactive) in [4] and 1.76% (inactive) in assay [9]. This compound gave a nuclei count in assay [2] of 108%. The z-score in assay [3] (setting [10]) was -1.01; in assay [3] (setting [11]) it was 1.4; in [3] (setting [12]) it was -1.07. Moreover, the fluorescence slope in assay [5] was -0.101 (inactive). Moreover, in [6], the NADPH fluorescence slope is 1e-05 (inactive). The slope in assay [7] was 0.00512 (inactive). Also, in [8], the call was inactive.

In [1], `CCCCCCn1c(O)c(C(C)=NC)c(=O)[nH]c1=O` displayed a cell count of 556. Moreover, the inhibition in assay [1] was -6.2% (inactive); in assay [2] it was -77.6% (inactive); in assay [4], -0.608% (inactive); in [9] it was -6.02% (inactive). In assay [2], the nuclei count was found to be 162%. For the same compound, the z-score is 0.993 in assay [3] (setting [10]), -1.06 in [3] (setting [11]) and 1.3 in assay [3] (setting [12]). For the same compound, in assay [5], the fluorescence slope is -0.503 (inactive). Besides, the NADPH fluorescence slope in [6] is -6.1e-05 (inactive). Moreover, the slope in [7] is 0.00581 (inactive). Besides, in assay [8], the call was inactive.

In assay [1], `CN1CCc2nc3sc(C#N)c(N)c3c(-c3cccs3)c2C1` showed a cell count of 596. In addition, the inhibition in assay [1] is -16.8% (inactive); in assay [2], -65% (inactive); in [4], 6.51% (inactive); in [9], -2.74% (inactive). In assay [2], this compound had a nuclei count of 165%. Moreover, the z-score in assay [3] (setting [10]) was 0.586; in [3] (setting [11]), -0.275; in [3] (setting [12]) it was 0.463. In [5], the fluorescence slope is -0.362 (inactive). Also, in [6], the NADPH fluorescence slope is -6e-05 (inactive). In addition, the slope in [7] is 0.00412 (inactive). For the same compound, the compound was classed as inactive in assay [8].

In assay [1], `OC(Cc1ccccc1)(c1ccccc1)C1CN2CCC1CC2` (configuration not stated) registered a cell count of 556. Moreover, the inhibition in assay [1] is -8.4% (inactive); in [2], -124% (inactive); in assay [4], 1.98% (inactive); in [9] it was 0.812% (inactive). This compound also came in with a nuclei count in assay [2] of 130%. Besides, the z-score in [3] (setting [10]) turned out to be 0.0962; in assay [3] (setting [11]) it was 1.34; in assay [3] (setting [12]) it was 0.286. Moreover, in [5], the fluorescence slope is -0.512 (inactive). For the same compound, the NADPH fluorescence slope in assay [6] is -2.1e-05 (inactive). Further, in [7], the slope was 0.00546 (inactive). Further, the compound was called inactive in assay [8].
